Measurements as given in ChEMBL document CHEMBL2151030, “Improving the solubility of a new class of antiinflammatory pharmacodynamic hybrids, that release nitric oxide and inhibit cycloxygenase-2 isoenzyme” (Eur J Med Chem, 2012).
Values after ≈ are worked out from the molar mass of the structure shown.

Assays:
[1] = molecular target: T1, Prostaglandin G/H synthase 1 (Mus musculus, UniProt P22437); assay: Inhibition of COX1-mediated PGE2 production in mouse J774 cells preincubated for 15 mins measured after 30 mins by radioimmunoassay; type: cell-based
T1 sequence (P22437 whole entry): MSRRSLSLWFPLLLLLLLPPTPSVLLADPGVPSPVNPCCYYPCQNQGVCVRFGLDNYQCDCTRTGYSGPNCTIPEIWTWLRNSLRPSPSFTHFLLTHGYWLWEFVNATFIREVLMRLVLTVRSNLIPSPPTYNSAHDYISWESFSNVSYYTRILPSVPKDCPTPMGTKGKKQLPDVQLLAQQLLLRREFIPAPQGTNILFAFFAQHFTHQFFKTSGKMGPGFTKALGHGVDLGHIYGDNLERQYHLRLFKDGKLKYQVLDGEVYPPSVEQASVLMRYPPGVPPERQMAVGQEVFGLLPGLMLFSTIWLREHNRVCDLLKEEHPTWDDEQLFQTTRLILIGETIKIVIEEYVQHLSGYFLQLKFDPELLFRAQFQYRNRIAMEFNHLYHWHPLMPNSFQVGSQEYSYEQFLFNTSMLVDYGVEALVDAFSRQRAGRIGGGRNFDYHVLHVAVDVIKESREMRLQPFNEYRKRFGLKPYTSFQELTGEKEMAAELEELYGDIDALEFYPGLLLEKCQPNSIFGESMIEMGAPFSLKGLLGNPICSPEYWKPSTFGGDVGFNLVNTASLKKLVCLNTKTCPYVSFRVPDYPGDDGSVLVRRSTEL
How it was run: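 Murine J774 macrophages in DMEM/10% FBS, adhered 2 h at 37 °C. […] Supernatant PGE2 measured by RIA. Triplicate wells, mean of three experiments; IC50 by sigmoidal variable-slope fit.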

Mus musculus [2] = assay: Analgesic activity in Swiss albino mouse assessed as reduction of acetic acid-induced writhing at 71.8 nmol/kg, po after 5 mins; type: functional; parameters: scale not given: the % may be the effect or the level left
How it was run: (§1)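 Male Swiss albino mice (23-25 g), standard diet and water ad libitum, 23 ± 1 °C, 12 h light/dark cycle. Test compound given orally; 0.6% acetic acid (10 mL/kg) injected ip. Stretching movements counted for 10 min, beginning 5 min after administration.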

J774 = assay: Selectivity index, ratio of IC50 for COX1-mediated PGE2 production to IC50 for COX2-mediated PGE2 production in mouse J774 cells; type: cell-based
How it was run: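 Ratio of the COX-1 IC50 to the COX-2 IC50, both from PGE2 RIA in J774 cells. For COX-1, cells were given compound for 15 min, then 15 μM arachidonic acid for 30 min; lower concentrations (0.01–1 μM) were tested when warranted. For COX-2, cells were given LPS 10 µg/mL for 24 h with compound at 0.01–10 μM. IC50 came from a sigmoidal variable-slope fit.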

Mus musculus [3] = assay: Analgesic activity in Swiss albino mouse assessed as reduction of acetic acid-induced writhing at 35.9 nmol/kg, po after 5 mins; type: functional; parameters: scale not given: the % may be the effect or the level left; how it was run: as §1
Aorta = assay: Vasorelaxant activity in Wistar rat endothelium-denuded thoracic aortic ring assessed as inhibition of KCl-induced contractile tone in presence of guanylate cyclase inhibitor ODQ; type: functional, tissue-based
How it was run: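 Male normotensive Wistar rats (250–350 g); thoracic aortic rings, endothelium removed by rubbing, removal confirmed by <10% relaxation to ACh (10 µM) in KCl (30 mM)-contracted rings. ODQ 1 µM incubated after confirmation; rings contracted with KCl 30 mM, then 3-fold increasing compound concentrations (1 nM–10 µM). Isometric tension; pIC50 from half reduction of KCl tone; mean ± SE, 6–10 experiments.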

[4] = molecular target: T2, Prostaglandin G/H synthase 2 (Mus musculus) (UniProt Q05769); assay: Inhibition of COX2-mediated PGE2 production in LPS-induced mouse J774 cells by radioimmunoassay relative to control; type: cell-based; parameters: concentration or dose not given beside the values; conditions: concentration not given here
T2 sequence (whole entry): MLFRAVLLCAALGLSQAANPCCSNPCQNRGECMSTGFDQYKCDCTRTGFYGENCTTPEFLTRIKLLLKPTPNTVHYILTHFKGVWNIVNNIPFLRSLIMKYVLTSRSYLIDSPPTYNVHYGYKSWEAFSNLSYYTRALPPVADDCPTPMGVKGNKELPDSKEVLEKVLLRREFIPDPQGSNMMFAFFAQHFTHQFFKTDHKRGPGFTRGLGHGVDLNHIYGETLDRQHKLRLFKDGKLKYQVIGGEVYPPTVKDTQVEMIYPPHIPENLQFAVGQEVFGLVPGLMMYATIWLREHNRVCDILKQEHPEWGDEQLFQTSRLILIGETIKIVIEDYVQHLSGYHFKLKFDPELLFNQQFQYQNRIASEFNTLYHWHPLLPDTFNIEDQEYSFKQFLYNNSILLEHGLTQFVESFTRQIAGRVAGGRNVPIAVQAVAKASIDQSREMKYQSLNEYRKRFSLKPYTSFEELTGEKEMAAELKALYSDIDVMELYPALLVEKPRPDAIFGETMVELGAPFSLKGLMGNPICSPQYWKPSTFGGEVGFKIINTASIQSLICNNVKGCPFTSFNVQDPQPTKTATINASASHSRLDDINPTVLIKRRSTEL
How it was run: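 J774 cells, cultured as for the COX-1 assay, were stimulated 24 h with E. coli LPS (10 µg/mL) to induce COX-2, with or without compound at 0.01–10 μM. Supernatant PGE2 was measured by RIA as % inhibition versus control, triplicate wells, mean of three experiments. IC50 came from a sigmoidal variable-slope dose-response fit.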

[5] = Solubility of the compound in PBS buffer at pH 7.4 by HPLC analysis; type: physicochemical
How it was run: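 20 mM DMSO stocks diluted 1:100 into 0.01 M PBS pH 7.4 in duplicate wells of a solubility filter plate, shaken 90 min at 300 rpm. Seven-point calibration standards from 1 to 200 μM.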

[6] = Solubility of the compound in simulated gastric fluid without pepsin at pH 1.5 by HPLC analysis; type: physicochemical
How it was run: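 Compound from 20 mM DMSO stock diluted 1:100 into 0.05 M simulated gastric fluid without pepsin (pH 1.5 with HCl), duplicate wells on a solubility filter plate, shaken 90 min at 300 rpm. Seven-point calibration standards from 1 to 200 μM.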

[7] = molecular target: T3, Prostaglandin G/H synthase 1 (Mus musculus) (UniProt P22437); assay: Inhibition of COX1-mediated PGE2 production in mouse J774 cells at 10 uM preincubated for 15 mins measured after 30 mins by radioimmunoassay relative to control; type: cell-based
T3 sequence (whole entry): T1 sequence (P22437 whole entry)
How it was run: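 Murine J774 macrophages in DMEM with 10% FBS, glutamine, HEPES, pyruvate and antibiotics, adhered 2 h at 37 °C in 5% CO2. Medium was refreshed, cells were pretreated with compound for 15 min, then given 15 μM arachidonic acid for 30 min at 37 °C. PGE2 in supernatant was measured by RIA as % inhibition versus control, triplicate wells, mean of three experiments.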

[8] = molecular target: T4, Prostaglandin G/H synthase 2 (Mus musculus, UniProt Q05769); assay: Inhibition of COX2-mediated PGE2 production in LPS-induced mouse J774 cells by radioimmunoassay; type: cell-based
T4 sequence (Q05769 whole entry): T2 sequence (whole entry)
How it was run: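 J774 murine macrophages stimulated 24 h with E. coli LPS (10 µg/mL) to induce COX-2, with or without compound (0.01–10 μM). Supernatant PGE2 measured by RIA; percent inhibition against controls. Triplicate wells, mean of three experiments; IC50 from sigmoidal variable-slope fit.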

SMILES	IC50 [1]	Activity (Mus musculus [2])	Ratio IC50 (J774)	Activity (Mus musculus [3])	IC50 (Aorta)	inhibition [4]	solubility [5]	solubility [6]	inhibition [7]	IC50 [8]
Cc1c(C(N)C(=O)OCCCCO[N+](=O)[O-])cc(-c2ccc(S(C)(=O)=O)cc2)n1-c1ccc(F)cc1 (centres undefined)	> 10 µM	40.7%	> 10	26.9%	1.55 µM	82%	70.8 µM (≈ 36.8 µg/mL)	> 200 µM	1%	
Cc1c(C(N)C(=O)OCCCO)cc(-c2ccc(S(C)(=O)=O)cc2)n1-c1ccc(F)cc1 (centres undefined)	> 10 µM		> 13.2			100%			23%	0.76 µM
